Assay outcomes as filed in PubChem.
Apaf1 inhib = human Apaf-1 inhibition. reconstituted apoptosome caspase-3 activity, DEVD-Rh110 fluorescence. inhibition, % at 20 µM. actives 0.71% (n = 330,000). AID 489030; active = inhibition of at least 40% at 20 µM;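 also: plate controls were DMSO wells for no effect and DEVD-CHO caspase inhibitor wells for full effect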
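Material: reconstituted apoptosome with Apaf-1, cytochrome c, caspase-9, procaspase-3, dATP / Buffer or medium: pH 7.5 Hepes buffer with CHAPS, BSA, DTT / Also added: cytochrome c with DEVD-Rh110 / Schedule: compound with Apaf-1, dATP, procaspase-3 30 min, then 50 min reaction, room temperature / Technique: rhodamine 110 fluorescence at Ex 480/Em 540 nm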
CTSL1 counter = counter-screen for PFM18AAP inhibitors: inhibitors of F. hepatica cathepsin L1; recombinant F. hepatica cathepsin L1, Z-Leu-Arg-MCA fluorescence; inhibition, % at 5.96 µM; actives 0.49% (n = 300,000);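 active = inhibition above the mean of all tested compounds plus 3 SD, set per screening campaign, cut at about 17% in these data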;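 also: 0% = plate median of test compound wells and 100% = 1 µM Z-Phe-Ala-diazomethylketone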
TDP2 inh = blocks human TDP2 phosphodiesterase activity | O95551 | AID 720702 | inhibition, % at 12.8 µM | actives 0.34% (n = 370,000) | recombinant TDP2, T5PNP hydrolysis, p-nitrophenol absorbance 415 nm;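 active = inhibition above the mean of all tested compounds plus 3 SD, set per campaign, cut at about 25% in these data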;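 also: 0% = DMSO with enzyme and 100% = buffer with substrate but no TDP2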
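Incubation: 2 h at 37 °C; Test system: recombinant human TDP2; Quantity: enzyme 120 nM; Read-out basis: percent inhibition; Medium: 50 mM Tris-HCl pH 7.5 with Mg2+, KCl, DTT, BSA; Repeats: single replicate; Compound: 12.8 µM single point, 1% DMSO; Signal: epi absorbance; Reagent: 5 mM T5PNP chromogenic substrate; Benchmarks: no-enzyme high, DMSO-plus-enzyme low.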
GSTO1 inh = GSTO1 inhibition, counter-screen for RBBP9 inhibitors. P78417. recombinant GSTO1, activity-based probe fluorescence polarization. inhibition, % at 5.96 µM. actives 1.1% (n = 300,000). AID 1974;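 active = inhibition above the campaign mean inhibition plus 3 SD, cut at about 35% in these data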;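 also: 0% = GSTO1-1 with DMSO and 100% = wells lacking GSTO1-1 enzyme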
PAD4 inh = blocks human protein arginine deiminase 4. Q9UM07. recombinant PAD4, RCA probe fluorescence polarization. inhibition, % at 6.36 µM. actives 0.41% (n = 330,000);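 active = percent inhibition above a cutoff equal to the mean of all tested compounds plus 3 SD, cut at about 15% in these data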;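 also: 0% = PAD4 with RCA probe and DMSO and 100% = probe without PAD4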
Target sequence (Q9UM07 whole entry, looked up): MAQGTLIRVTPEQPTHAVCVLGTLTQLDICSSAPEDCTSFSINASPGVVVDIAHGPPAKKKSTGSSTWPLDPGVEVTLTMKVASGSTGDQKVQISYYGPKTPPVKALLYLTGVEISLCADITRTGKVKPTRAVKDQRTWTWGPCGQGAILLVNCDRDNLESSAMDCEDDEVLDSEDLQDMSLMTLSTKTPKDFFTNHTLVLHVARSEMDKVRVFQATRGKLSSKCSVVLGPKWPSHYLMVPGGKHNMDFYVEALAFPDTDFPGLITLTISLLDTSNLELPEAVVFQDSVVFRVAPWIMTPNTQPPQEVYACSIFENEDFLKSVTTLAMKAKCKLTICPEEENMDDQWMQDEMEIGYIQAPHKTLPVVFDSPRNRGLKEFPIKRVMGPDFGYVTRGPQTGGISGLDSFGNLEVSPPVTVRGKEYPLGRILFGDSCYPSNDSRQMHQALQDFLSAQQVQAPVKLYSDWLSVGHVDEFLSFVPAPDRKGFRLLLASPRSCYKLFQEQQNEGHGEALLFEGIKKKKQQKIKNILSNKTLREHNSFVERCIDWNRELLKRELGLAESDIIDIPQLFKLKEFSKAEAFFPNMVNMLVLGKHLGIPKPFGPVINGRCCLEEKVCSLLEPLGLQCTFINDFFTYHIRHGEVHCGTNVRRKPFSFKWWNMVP
PAD4 FP conf = PAD4 (human) inhibition, confirmed | inhibition, % at 6.36 µM | AID 488796 | actives 28% (n = 1,200) | shares compounds with PAD4 inh | recombinant PAD4, RCA probe fluorescence polarization;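 active = mean inhibition across replicates above the hit cutoff set by the earlier primary screen, cut at about 15% in these data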;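 also: inhibitors block active-site labeling by the probe so polarization falls; 0% = PAD4 with probe and DMSO and 100% = probe without PAD4 enzyme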
An asterisk follows results filed as active; · = no result shown. In the library only some 1.8% were active in any assay of this set; here they are far more common.

SMILES | Apaf1 inhib | CTSL1 counter | TDP2 inh | GSTO1 inh | PAD4 inh | PAD4 FP conf
O=C1CCNc2ccc(-c3ccccc3)cc21 | 26 | -3 | 1 | -4 | -1 | ·
CC(=O)Nc1ccc(NC(=O)C(C)OC(=O)c2ccccc2NS(=O)(=O)c2cccs2)cc1 (stereo not given) | -20 | -4 | 10 | -18 | -2 | ·
CCOc1nc(Nc2ccc(OC)cc2OC)nc(OCC)n1 | -1 | -2 | -5 | -4 | 190* | 10
Cc1ccc(S(=O)(=O)N(C)[C@H]2C[C@H]3c4[nH]c5c(-c6ccccc6)cccc5c4CCN3C(=O)[C@H]2[C@H](C)O)cc1 | · | · | -6 | · | · | ·
CC(C)(C)c1cc[n+](-c2[nH]c(=O)sc2/C=N/NC([S-])=Nc2ccccc2)cc1 | -15 | 7 | -5 | 31 | 17* | 13
O=C1OC(Nc2cc(Br)cc3cccnc23)c2ccccc21 (stereo not given) | 97* | 98* | 79* | 86* | 61* | -6
Cc1ccc2c(c1)N(C(=O)c1ccco1)C(C)(C)c1ssc(=S)c1-2 | 0 | 3 | 2 | -6 | 16* | 24*
COc1ccc(C(=O)OCCCN(C)C2CN(Cc3cn(Cc4ccccc4C(F)(F)F)nn3)S(=O)(=O)C2)cc1OC (stereo not given) | · | · | 3 | · | · | ·
O=C1c2cccc3cccc(c23)C(=O)N1CC1CCN(CC(O)COc2ccc3ccccc3c2)CC1 (stereo not given) | 36 | 6 | -18 | -7 | 3 | ·
O=C(O)C(Cc1ccccc1)N1C(=O)/C(=C/C=C/c2ccco2)SC1=S (stereo not given) | · | · | 22 | · | · | ·
O=S1(=O)c2ccc(N3CCC[C@H]3CO)cc2O[C@@H]2CCN1C2 | · | · | 5 | · | · | ·
CN1CCN(c2ccc(S(=O)(=O)N3CCCCC3)cc2NC(=O)/C=C/c2ccc(OC(F)F)cc2)CC1 | 29 | -4 | 10 | 5 | 1 | ·
COC(=O)c1cc(-c2ccc(Cl)s2)c(=O)n2c1CCC2 | · | · | 4 | · | · | ·
c1ccc2oc(C3=NNC(=NC4CC4)SC3)cc2c1 | -1 | 1 | 3 | -2 | 21* | 8
CCCCCCCCN1C(=O)[C@@H](CC(=O)NCCC(C)C)C[C@@]2(C(=O)OC)C1=C[C@H](C(C)(C)C)O[C@@H]2C | · | · | -9 | · | · | ·
COCCn1c(=S)[nH]c2cc(OC)c(OC)cc2c1=O | -93 | -1 | 5 | -1 | 43* | -3
CCOP(=O)(OCC)C(NC(=O)Nc1ccccc1)C(N)=O (stereo not given) | 0 | -3 | -15 | 4 | 1 | ·
CCOC(=O)CNc1nc(Cl)nc(N2CCCCC2)n1 | 6 | 1 | 6 | -1 | 2 | ·
COC(=O)c1c(NC(=O)C2CCCCC2C(=O)O)sc2c1CCCCC2 (stereo not given) | 15 | 4 | -16 | 23 | -3 | ·
COc1ccc(-n2nc(C(=O)NCC(=O)NC3CCCCC3)c3ccccc3c2=O)c(OC)c1 | 9 | -1 | -8 | 2 | -7 | ·
Cc1sc(NC(=O)CSC2=NCCS2)nc1-c1ccccc1 | 4 | 2 | 4 | 0 | 19* | 17*
O=C(CSc1ccccn1)Nc1nonc1[N+](=O)[O-] | 9 | 9 | -12 | -3 | 19* | 7
CC(=O)Nc1ccc(N/C(C)=C/C(=O)c2cccnc2)cc1 | -10 | 9 | -5 | 0 | 22* | 3
Cc1cccn2c(=O)c(/C=C(\C#N)C(=O)NCc3ccco3)c(N3CCOCC3)nc12 | -2 | -4 | 3 | 5 | 3 | ·
Cc1cc(C)c2c(N)c(C(=O)c3ccccc3)oc2n1 | 4 | 0 | 6 | 20 | 2 | ·
SMILES | Apaf1 inhib | CTSL1 counter | TDP2 inh | GSTO1 inh | PAD4 inh | PAD4 FP conf
COc1ccc(N2C(=O)CSC23C(=O)N2CCCc4cccc3c42)cc1 (stereo not given) | 0 | 0 | -5 | 2 | 22* | 21*
CCCC1C2CN(C(C)C)CC=C2C(C#N)=C(N)C1(C#N)C#N (stereo not given) | · | 0 | -4 | -3 | 25* | 12
CCC(CO)Oc1cc(NCc2ccc(C(=O)O)cc2)c2ncn(C(C)C)c2c1 (stereo not given) | 4 | · | -1 | · | -4 | ·
CCCC(=O)N(c1ccc2oc(=O)sc2c1)S(=O)(=O)c1cccs1 | -16 | 3 | 2 | 15 | 16* | 18*
COc1ccc(C(=O)Oc2ccc3oc(=O)sc3c2)cc1 | -6 | 3 | -24 | 31 | 48* | 12
COc1ccc(/C=N/Nc2ncnc3c2[nH]c2ccccc23)c(OC)c1OC | -8 | 1 | -4 | 8 | -4 | ·
